Activity calls are given as the source filed them. No cut-off for these calls is given here.
How the values were obtained:
Assay type in all cases: functional, cell-based
[1] = biological target: T1, Somatostatin receptor type 2 (Homo sapiens, UniProt P30874); test: Antagonist activity at T7 epitope tagged human cloned sst2 expressed in HEK293 cells assessed as intracellular calcium release upto 10 uM
Outline: (§1)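 HEK-sst2 cells seeded on poly-D-lysine, cultured 1 day, loaded with Fluo-4NW dye (assay buffer HBSS/20 mM HEPES, 2.5 mM probenecid) 30 min 37 °C plus 30 min RT. Analogues alone up to 10 μM, or [Tyr3]-octreotide with 100-fold excess analogue; fluorescence (ex 485/em 520 nm) recorded 60 s at RT; percentage of ionomycin (25 μM) maximum over baseline; ≥3 experiments in triplicate.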

[2] = biological target: T1, Somatostatin receptor type 2; test: Antagonist activity at T7 epitope tagged human cloned sst2 expressed in HEK293 cells assessed as [Tyr3]octreotide-induced intracellular calcium release upto 10 uM; outline: as §1
[3] = biological target: T1, Somatostatin receptor type 2; test: Antagonist activity at T7 epitope tagged human cloned sst2 receptor expressed in HEK293 cells assessed as inhibition of [Tyr3]octreotide-induced receptor internalization upto 10 uM
Outline: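 Surface T7-tagged sst2 on HEK-sst2 cells labelled with anti-T7 antibody 2 h RT in DMEM-LH, then cells exposed 30 min at 37 °C to analogue (alone up to 10 μM or with [Tyr3]-octreotide), fixed in 3% paraformaldehyde, probed with HRP anti-mouse IgG, ABTS read at OD405; surface receptor as % of untreated; mean ± SEM, three experiments in duplicate.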

T1 sequence (P30874 whole entry): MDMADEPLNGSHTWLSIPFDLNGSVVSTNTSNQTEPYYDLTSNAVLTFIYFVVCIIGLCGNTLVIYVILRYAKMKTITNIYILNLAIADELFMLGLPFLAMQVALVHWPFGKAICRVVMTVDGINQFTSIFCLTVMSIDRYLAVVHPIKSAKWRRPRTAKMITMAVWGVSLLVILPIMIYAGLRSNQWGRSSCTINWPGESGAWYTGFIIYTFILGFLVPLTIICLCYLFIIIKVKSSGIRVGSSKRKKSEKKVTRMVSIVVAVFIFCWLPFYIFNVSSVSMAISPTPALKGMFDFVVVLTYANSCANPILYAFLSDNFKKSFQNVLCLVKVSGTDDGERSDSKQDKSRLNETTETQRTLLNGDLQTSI

## C[C@@H](O)[C@@H]1NC(=O)[C@H](CCCCN)NC(=O)[C@@H](Cc2c[nH]c3ccccc23)NC(=O)[C@H](Cc2ccc(NC(N)=O)cc2)NC(=O)[C@H](NC(=O)[C@H](N)Cc2ccc(Cl)cc2)CSSC[C@@H](C(=O)N[C@H](Cc2ccc(NC(N)=O)cc2)C(N)=O)NC1=O
[1]
  Activity: inactive

## C[C@@H](O)[C@@H]1NC(=O)[C@H](CCCCN)NC(=O)[C@@H](Cc2ccc(NC(N)=O)cc2)NC(=O)[C@H](Cc2ccc(O)cc2)NC(=O)[C@H](NC(=O)[C@H](N)Cc2ccc(Cl)cc2)CSSC[C@@H](C(=O)N[C@@H](Cc2ccc3ccccc3c2)C(N)=O)NC1=O
[1]
  Activity: inactive

## C[C@@H](O)[C@@H]1NC(=O)[C@H](CCCCN)NC(=O)[C@@H](Cc2c[nH]c3ccccc23)NC(=O)[C@H](Cc2ccc(O)cc2)NC(=O)[C@H](NC(=O)[C@H](N)Cc2ccc(Cl)cc2)CSSC[C@@H](C(=O)N[C@@H](Cc2ccc3ccccc3c2)C(N)=O)NC1=O
[1]
  Activity: inactive
[2]
  Activity: Active
[3]
  Activity: Active

## C[C@@H](O)[C@@H]1NC(=O)[C@H](CCCCN)NC(=O)[C@@H](Cc2ccc(NC(N)=O)cc2)NC(=O)[C@H](Cc2ccc(NC(=O)[C@@H]3CC(=O)NC(=O)N3)cc2)NC(=O)[C@H](NC(=O)[C@H](N)Cc2ccc(Cl)cc2)CSSC[C@@H](C(=O)N[C@@H](Cc2ccc3ccccc3c2)C(N)=O)NC1=O
[1]
  Activity: inactive
[2]
  Activity: Active
[3]
  Activity: Active

## C[C@@H](O)[C@@H]1NC(=O)[C@H](CCCCN)NC(=O)[C@@H](Cc2c[nH]c3ccccc23)NC(=O)[C@H](Cc2ccc(NC(N)=O)cc2)NC(=O)[C@H](NC(=O)[C@H](N)Cc2ccc(Cl)cc2)CSSC[C@@H](C(=O)N[C@@H](Cc2ccc(NC(N)=O)cc2)C(N)=O)NC1=O
[1]
  Activity: inactive

## CC(=O)N[C@H](Cc1ccc([N+](=O)[O-])cc1)C(=O)N[C@@H]1CSSC[C@@H](C(=O)N[C@H](Cc2ccc(O)cc2)C(N)=O)NC(=O)[C@H]([C@@H](C)O)NC(=O)[C@H](CCCCN)NC(=O)[C@@H](Cc2c[nH]c3ccccc23)NC(=O)[C@H](Cc2ccc(O)cc2)NC1=O
[1]
  Activity: inactive
[3]
  Activity: Active

## C[C@@H](O)[C@@H]1NC(=O)[C@H](CCCCN)NC(=O)[C@@H](Cc2ccc(NC(N)=O)cc2)NC(=O)[C@H](Cc2ccc(O)cc2)NC(=O)[C@H](NC(=O)[C@@H](Cc2ccc(Cl)cc2)NC(=O)CN2CCN(CC(=O)O)CCN(CC(=O)O)CCN(CC(=O)O)CC2)CSSC[C@@H](C(=O)N[C@@H](Cc2ccc3ccccc3c2)C(N)=O)NC1=O
[1]
  Activity: inactive
[2]
  Activity: Active
[3]
  Activity: Active

## C[C@@H](O)[C@@H]1NC(=O)[C@H](CCCCN)NC(=O)[C@@H](Cc2c[nH]c3ccccc23)NC(=O)[C@H](Cc2ccc(NC(N)=O)cc2)NC(=O)[C@H](NC(=O)[C@H](N)Cc2ccc(Cl)cc2)CSSC[C@@H](C(=O)N[C@@H](Cc2ccc(NC(=O)[C@@H]3CC(=O)NC(=O)N3)cc2)C(N)=O)NC1=O
[1]
  Activity: inactive

## C[C@@H](O)[C@@H]1NC(=O)[C@H](CCCCN)NC(=O)[C@@H](Cc2c[nH]c3ccccc23)NC(=O)[C@H](Cc2ccc(NC(N)=O)cc2)NC(=O)[C@H](NC(=O)[C@H](N)Cc2ccc(Cl)cc2)CSSC[C@@H](C(N)=O)NC1=O
[1]
  Activity: inactive
[2]
  Activity: Active
[3]
  Activity: Active

## C[C@@H](O)[C@@H]1NC(=O)[C@H](CCCCN)NC(=O)[C@@H](Cc2c[nH]c3ccccc23)NC(=O)[C@H](Cc2ccc(NC(N)=O)cc2)NC(=O)[C@H](NC(=O)[C@H](N)Cc2ccc(Cl)cc2)CSSC[C@@H](C(=O)N[C@@H](Cc2ccc3ccccc3c2)C(N)=O)NC1=O
[1]
  Activity: inactive
[2]
  Activity: Active
[3]
  Activity: Active

## C[C@@H](O)[C@@H]1NC(=O)[C@H](CCCCN)NC(=O)[C@@H](Cc2c[nH]c3ccc(F)cc23)NC(=O)[C@H](Cc2ccc(NC(N)=O)cc2)NC(=O)[C@H](NC(=O)[C@H](N)Cc2ccc(Cl)cc2)CSSC[C@@H](C(=O)N[C@@H](Cc2ccc3ccccc3c2)C(N)=O)NC1=O
[1]
  Activity: inactive
[2]
  Activity: Active
[3]
  Activity: Active

## C[C@@H](O)[C@@H]1NC(=O)[C@H](CCCCN)NC(=O)[C@@H](Cc2c[nH]c3ccccc23)NC(=O)[C@H](Cc2ccc(O)cc2)NC(=O)[C@H](NC(=O)[C@@H](Cc2ccc([N+](=O)[O-])cc2)NC(=O)CN2CCN(CC(=O)O)CCN(CC(=O)O)CCN(CC(=O)O)CC2)CSSC[C@@H](C(=O)N[C@H](Cc2ccc(O)cc2)C(N)=O)NC1=O
[1]
  Activity: inactive
[2]
  Activity: Active
[3]
  Activity: Active

## C[C@@H](O)[C@@H]1NC(=O)[C@H](CCCCN)NC(=O)[C@@H](Cc2c[nH]c3ccccc23)NC(=O)[C@H](Cc2ccc(NC(N)=O)cc2)NC(=O)[C@H](NC(=O)[C@@H](Cc2ccc(Cl)cc2)NC(N)=O)CSSC[C@@H](C(=O)N[C@@H](Cc2ccc3ccccc3c2)C(N)=O)NC1=O
[1]
  Activity: inactive

## CONC(=O)Nc1ccc(C[C@@H]2NC(=O)[C@H](NC(=O)[C@H](N)Cc3ccc(Cl)cc3)CSSC[C@@H](C(=O)N[C@@H](Cc3ccc4ccccc4c3)C(N)=O)NC(=O)[C@H]([C@@H](C)O)NC(=O)[C@H](CCCCN)NC(=O)[C@@H](Cc3c[nH]c4ccccc34)NC2=O)cc1
[1]
  Activity: inactive

## C[C@@H](O)[C@@H]1NC(=O)[C@H](CCCCN)NC(=O)[C@H](Cc2c[nH]c3ccc(F)cc23)NC(=O)[C@H](Cc2ccc(NC(N)=O)cc2)NC(=O)[C@H](NC(=O)[C@H](N)Cc2ccc(Cl)cc2)CSSC[C@@H](C(=O)N[C@@H](Cc2ccc3ccccc3c2)C(N)=O)NC1=O
[1]
  Activity: inactive

## C[C@@H](O)[C@@H]1NC(=O)[C@H](CCCCN)NC(=O)[C@@H](Cc2c[nH]c3ccccc23)NC(=O)[C@H](Cc2ccc(NC(N)=O)cc2)NC(=O)[C@H](NC(=O)[C@H](N)Cc2ccc(Cl)cc2)CSSC[C@@H](C(=O)N[C@H](Cc2ccc(NC(N)=O)cc2)C(=O)NCC(=O)O)NC1=O
[1]
  Activity: inactive

## C[C@@H](O)[C@@H]1NC(=O)[C@H](CCCCN)NC(=O)[C@@H](Cc2ccc(NC(N)=O)cc2)NC(=O)[C@H](Cc2ccc(O)cc2)NC(=O)[C@H](NC(=O)[C@@H](Cc2ccc([N+](=O)[O-])cc2)NC(=O)CN2CCN(CC(=O)O)CCN(CC(=O)O)CCN(CC(=O)O)CC2)CSSC[C@@H](C(=O)N[C@@H](Cc2ccc3ccccc3c2)C(N)=O)NC1=O
[1]
  Activity: inactive
[2]
  Activity: Active
[3]
  Activity: Active

## C[C@@H](O)[C@@H]1NC(=O)[C@H](CCCCN)NC(=O)[C@@H](Cc2ccc(NC(N)=O)cc2)NC(=O)[C@H](Cc2ccc(O)cc2)NC(=O)[C@H](NC(=O)[C@H](N)Cc2ccc([N+](=O)[O-])cc2)CSSC[C@@H](C(=O)N[C@@H](Cc2ccc3ccccc3c2)C(N)=O)NC1=O
[1]
  Activity: inactive
[3]
  Activity: Active

## C[C@@H](O)[C@@H]1NC(=O)[C@H](CCCCN)NC(=O)[C@@H](Cc2c[nH]c3ccccc23)NC(=O)[C@H](N(C)C(=O)c2ccccc2)NC(=O)[C@H](NC(=O)[C@H](N)Cc2ccc(Cl)cc2)CSSC[C@@H](C(=O)N[C@@H](Cc2ccc3ccccc3c2)C(N)=O)NC1=O
[1]
  Activity: inactive
[3]
  Activity: Active

## C[C@@H](O)[C@@H]1NC(=O)[C@H](CCCCN)NC(=O)[C@@H](Cc2c[nH]c3ccccc23)NC(=O)[C@@H](N(C)C(=O)c2ccccc2)NC(=O)[C@H](NC(=O)[C@H](N)Cc2ccc(Cl)cc2)CSSC[C@@H](C(=O)N[C@@H](Cc2ccc3ccccc3c2)C(N)=O)NC1=O
[1]
  Activity: inactive

## CC(C)C[C@@H]1NC(=O)[C@H](NC(=O)[C@H](N)Cc2ccc(Cl)cc2)CSSC[C@@H](C(=O)N[C@@H](Cc2ccc3ccccc3c2)C(N)=O)NC(=O)[C@H]([C@@H](C)O)NC(=O)[C@H](CCCCN)NC(=O)[C@@H](Cc2c[nH]c3ccccc23)NC1=O
[1]
  Activity: inactive

## C[C@@H](O)[C@@H]1NC(=O)[C@H](CCCCN)NC(=O)[C@@H](Cc2ccc(NC(N)=O)cc2)NC(=O)[C@H](Cc2ccc(NC(=O)[C@@H]3CC(=O)NC(=O)N3)cc2)NC(=O)[C@H](NC(=O)[C@@H](Cc2ccc(Cl)cc2)NC(=O)CN2CCN(CC(=O)O)CCN(CC(=O)O)CCN(CC(=O)O)CC2)CSSC[C@@H](C(=O)N[C@@H](Cc2ccc3ccccc3c2)C(N)=O)NC1=O
[1]
  Activity: inactive
[2]
  Activity: Active
[3]
  Activity: Active

## C[C@@H](O)[C@@H]1NC(=O)[C@H](CCCCN)NC(=O)[C@@H](Cc2c[nH]c3ccccc23)NC(=O)[C@H](Cc2ccc(NC(N)=O)cc2)NC(=O)[C@H](NC(=O)[C@H](N)Cc2ccc(Cl)cc2)CSSC[C@@H](C(=O)N[C@@H](CC2CCCCC2)C(N)=O)NC1=O
[1]
  Activity: inactive

## C[C@@H](O)[C@@H]1NC(=O)[C@H](CCCCN)NC(=O)[C@@H](Cc2c[nH]c3ccccc23)NC(=O)[C@H](Cc2ccc(NC(N)=O)cc2)NC(=O)[C@H](NC(=O)[C@@H](Cc2ccc(Cl)cc2)NC(=O)CCOCCOCCOCCNC(=O)CN2CCN(CC(=O)O)CCN(CC(=O)O)CCN(CC(=O)O)CC2)CSSC[C@@H](C(=O)N[C@@H](Cc2ccc3ccccc3c2)C(N)=O)NC1=O
[1]
  Activity: inactive
[3]
  Activity: Active

## C[C@@H](O)[C@@H]1NC(=O)[C@H](CCCCN)NC(=O)[C@@H](Cc2c[nH]c3ccccc23)NC(=O)[C@H](Cc2ccc(NC(=O)NO)cc2)NC(=O)[C@H](NC(=O)[C@H](N)Cc2ccc(Cl)cc2)CSSC[C@@H](C(=O)N[C@@H](Cc2ccc3ccccc3c2)C(N)=O)NC1=O
[1]
  Activity: inactive

## C[C@@H](O)[C@@H]1NC(=O)[C@H](CCCCN)NC(=O)[C@@H](Cc2ccc(NC(N)=O)cc2)NC(=O)[C@H](Cc2ccc(NC(=O)[C@@H]3CC(=O)NC(=O)N3)cc2)NC(=O)[C@H](NC(=O)[C@H](N)Cc2ccc([N+](=O)[O-])cc2)CSSC[C@@H](C(=O)N[C@@H](Cc2ccc3ccccc3c2)C(N)=O)NC1=O
[1]
  Activity: inactive

— ChEMBL document CHEMBL1157505, “Design and in vitro characterization of highly sst2-selective somatostatin antagonists suitable for radiotargeting” (J Med Chem, 2008)
